Data reported in ChEMBL document CHEMBL1128383, “Potent, orally active, competitive N-methyl-D-aspartate (NMDA) receptor antagonists are substrates for a neutral amino acid uptake system in Chinese hamster ovary cells” (J Med Chem, 1995).
pIC50: −log10 of the molar value. Each block holds one compound with its values, some of them ahead of it.

Columns and labels:
[1] = target: T1, Glutamate NMDA receptor (Rattus norvegicus) (UniProt P35439+Q00959+Q00960+Q00961+Q62645+Q8VHN2+Q9R1M7); test: (§1) Inhibition of NMDA receptor binding affinity in rat brain synaptosomal membrane using [3H]glutamate as radioligand; assay type: cell membranes; conditions: concentration not given here
Procedure, shortened: (§2)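 Displacement of radioligand ([3H]glutamate, [3H]glycine or [3H]CGP 39653) from rat cortex synaptosomal membranes. IC50 values are means of at least two experiments, each run in triplicate.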

[2] = target: T1, Glutamate NMDA receptor (Rattus norvegicus); test: (§3) Inhibition of NMDA receptor binding affinity in rat brain synaptosomal membrane using [3H]glycine as radioligand; assay type: cell membranes; conditions: concentration not given here; procedure, shortened: as §2
[3] = target: T1, Glutamate NMDA receptor (Rattus norvegicus); test: (§4) Inhibition of receptor binding affinity in rat brain synaptosomal membrane was determined by [3H]-CGP- 39653 as radioligand; assay type: cell membranes; conditions: concentration not given here; procedure, shortened: as §2
Mus musculus [4] = test: Maximal electroshock (MES) results in mice by iv administration of 30 mg/kg expressed as number of animals ataxia by total 5 animals tested after 15 min was reported; assay type: functional
Procedure, shortened: (§5)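 Adult male CF-1 mice (18–24 g) dosed iv, mg/kg. At 15 min, 1 h and 2 h after dosing, a 60 Hz sinusoidal current (50 mA base to peak, 0.2 s) is applied through corneal electrodes smeared with electrolyte jelly. Protection means no tonic hindlimb extension. Ataxia is scored by inverted screen. Data are expressed as animals affected per animals tested, 5 per group.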

Mus musculus [5] = test: Maximal electroshock (MES) results in mice by iv administration of 30 mg/kg expressed as number of animals ataxia by total 5 animals tested after 1 hr was reported; assay type: functional; procedure, shortened: as §5
Mus musculus [6] = test: Maximal electroshock (MES) results in mice by iv administration of 30 mg/kg expressed as number of animals ataxia by total 5 animals tested after 2 hr was reported; assay type: functional; procedure, shortened: as §5
Mus musculus [7] = test: Maximal electroshock (MES) results in mice by iv administration of 10 mg/kg expressed as number of animals ataxia by number of animals tested after 15 min was reported; assay type: functional; procedure, shortened: as §5
Mus musculus [8] = test: Maximal electroshock (MES) results in mice by iv administration of 10 mg/kg expressed as number of animals ataxia by number of animals tested after 1 hr was reported; assay type: functional; procedure, shortened: as §5
Mus musculus [9] = test: Maximal electroshock (MES) results in mice by iv administration of 10 mg/kg expressed as number of animals ataxia by total 5 animals tested after 2 hr was reported; assay type: functional; procedure, shortened: as §5
Mus musculus [10] = test: Maximal electroshock (MES) results in mice by iv administration of 10 mg/kg expressed as number of animals protected by number of animals tested after 15 min was reported; assay type: functional; procedure, shortened: as §5
Mus musculus [11] = test: Maximal electroshock (MES) results in mice by iv administration of 10 mg/kg expressed as number of animals protected by number of animals tested after 1 hr was reported; assay type: functional; procedure, shortened: as §5
Mus musculus [12] = test: Maximal electroshock (MES) results in mice by iv administration of 10 mg/kg expressed as number of animals protected by total 5 animals tested after 2 hr was reported; assay type: functional; procedure, shortened: as §5
Mus musculus [13] = test: Maximal electroshock (MES) results in mice by iv administration of 30 mg/kg expressed as number of animals protected by total 5 animals tested after 15 min was reported; assay type: functional; procedure, shortened: as §5
Mus musculus [14] = test: Maximal electroshock (MES) results in mice by iv administration of 30 mg/kg expressed as number of animals protected by total 5 animals tested after 1 hr was reported; assay type: functional; procedure, shortened: as §5
Mus musculus [15] = test: Maximal electroshock (MES) results in mice by iv administration of 30 mg/kg expressed as number of animals protected by total 5 animals tested after 2 hr was reported; assay type: functional; procedure, shortened: as §5
Glutamate NMDA receptor [16] = test: as §1; assay type: cell membranes; procedure, shortened: as §2
Glutamate NMDA receptor [17] = test: as §4; assay type: cell membranes; procedure, shortened: as §2
Glutamate NMDA receptor [18] = test: as §3; assay type: cell membranes; procedure, shortened: as §2
Mus musculus [19] = test: Maximal electroshock (MES) results in mice by iv administration of 0.3 mg/kg expressed as number of animals ataxia by number of animals tested after 1 hr was reported; assay type: functional; procedure, shortened: as §5
Mus musculus [20] = test: Maximal electroshock (MES) results in mice by iv administration of 0.3 mg/kg expressed as number of animals ataxia by total 5 animals tested after 15 min was reported; assay type: functional; procedure, shortened: as §5
Mus musculus [21] = test: Maximal electroshock (MES) results in mice by iv administration of 0.3 mg/kg expressed as number of animals ataxia by total 5 animals tested after 2 hr was reported; assay type: functional; procedure, shortened: as §5
Mus musculus [22] = test: Maximal electroshock (MES) results in mice by iv administration of 1 mg/kg expressed as number of animals ataxia by total 5 animals tested after 15 min was reported; assay type: functional; procedure, shortened: as §5
Mus musculus [23] = test: Maximal electroshock (MES) results in mice by iv administration of 1 mg/kg expressed as number of animals ataxia by total 5 animals tested after 1 hr was reported; assay type: functional; procedure, shortened: as §5
Mus musculus [24] = test: Maximal electroshock (MES) results in mice by iv administration of 1 mg/kg expressed as number of animals ataxia by total 5 animals tested after 2 hr was reported; assay type: functional; procedure, shortened: as §5
Mus musculus [25] = test: Maximal electroshock (MES) results in mice by iv administration of 0.3 mg/kg expressed as number of animals protected by total 5 animals tested after 15 min was reported; assay type: functional; procedure, shortened: as §5
Mus musculus [26] = test: Maximal electroshock (MES) results in mice by iv administration of 0.3 mg/kg expressed as number of animals protected by total 5 animals tested after 1 hr was reported; assay type: functional; procedure, shortened: as §5
Mus musculus [27] = test: Maximal electroshock (MES) results in mice by iv administration of 0.3 mg/kg expressed as number of animals protected by total 5 animals tested after 2 hr was reported; assay type: functional; procedure, shortened: as §5
Mus musculus [28] = test: Maximal electroshock (MES) results in mice by iv administration of 1 mg/kg expressed as number of animals protected by total 5 animals tested after 15 min was reported; assay type: functional; procedure, shortened: as §5
Mus musculus [29] = test: Maximal electroshock (MES) results in mice by iv administration of 1 mg/kg expressed as number of animals protected by total 5 animals tested after 1 hr was reported; assay type: functional; procedure, shortened: as §5
Mus musculus [30] = test: Maximal electroshock (MES) results in mice by iv administration of 1 mg/kg expressed as number of animals protected by total 5 animals tested after 2 hr was reported; assay type: functional; procedure, shortened: as §5
Mus musculus [31] = test: Maximal electroshock (MES) results in mice by iv administration of 10 mg/kg expressed as number of animals with ataxia total 5 animals tested after 2 hr was reported; assay type: functional; procedure, shortened: as §5
Mus musculus [32] = test: Maximal electroshock (MES) results in mice by iv administration of 3 mg/kg expressed as number of animals with ataxia by total 5 animals tested after 15 min was reported; assay type: functional; procedure, shortened: as §5
Mus musculus [33] = test: Maximal electroshock (MES) results in mice by iv administration of 3 mg/kg expressed as number of animals with ataxia by total 5 animals tested after 1 hr was reported; assay type: functional; procedure, shortened: as §5
Mus musculus [34] = test: Maximal electroshock (MES) results in mice by iv administration of 3 mg/kg expressed as number of animals with ataxia total 5 animals tested after 2 hr was reported; assay type: functional; procedure, shortened: as §5
Mus musculus [35] = test: Maximal electroshock (MES) results in mice by iv administration of 10 mg/kg expressed as number of animals with ataxia total 5 animals tested after 15 min was reported; assay type: functional; procedure, shortened: as §5
Mus musculus [36] = test: Maximal electroshock (MES) results in mice by iv administration of 10 mg/kg expressed as number of animals with ataxia total 5 animals tested after 1 hr was reported; assay type: functional; procedure, shortened: as §5
Mus musculus [37] = test: Maximal electroshock (MES) results in mice by iv administration of 10 mg/kg expressed as number of animals protected by total 5 animals tested after 15 min was reported; assay type: functional; procedure, shortened: as §5
Mus musculus [38] = test: Maximal electroshock (MES) results in mice by iv administration of 10 mg/kg expressed as number of animals protected by total 5 animals tested after 1 hr was reported; assay type: functional; procedure, shortened: as §5
Mus musculus [39] = test: Maximal electroshock (MES) results in mice by iv administration of 3 mg/kg expressed as number of animals protected by total 5 animals tested after 15 min was reported; assay type: functional; procedure, shortened: as §5
Mus musculus [40] = test: Maximal electroshock (MES) results in mice by iv administration of 3 mg/kg expressed as number of animals protected by total 5 animals tested after 1 hr was reported; assay type: functional; procedure, shortened: as §5
Mus musculus [41] = test: Maximal electroshock (MES) results in mice by iv administration of 3 mg/kg expressed as number of animals protected by total 5 animals tested after 2 hr was reported; assay type: functional; procedure, shortened: as §5
Glutamate NMDA receptor [42] = test: Inhibition of receptor binding affinity in […] measured using LDH release
Procedure, shortened: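 Neuronal cell-culture excitotoxicity assay. Cell death is induced by a 5 min application of 100 μM NMDA and read out as lactate dehydrogenase release. The value is the compound concentration needed to prevent cell death.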

Compound: N[C@H](Cc1cccc(-c2ccccc2)c1)C(=O)O
inhibition [1]: 90%
inhibition [2]: 81%
inhibition [3]: 100%

Compound: N[C@@H](Cc1cc(-c2ccccc2)cc(CP(=O)(O)O)c1[N+](=O)[O-])C(=O)O
pIC50 (Glutamate NMDA receptor [16]): 5.64
pIC50 (Glutamate NMDA receptor [18]): 4.94
pIC50 (Glutamate NMDA receptor [17]): 5.97

More lines, main results first:

pIC50 (Glutamate NMDA receptor [16]): 6.49
pIC50 (Glutamate NMDA receptor [17]): 6.60
Compound: N[C@H](Cc1cc(CP(=O)(O)O)cc(-c2cccc3ccccc23)c1)C(=O)O
Ataxia (Mus musculus [4]): 1
Ataxia (Mus musculus [5]): 0
Ataxia (Mus musculus [6]): 0
Ataxia (Mus musculus [7]): 0
Ataxia (Mus musculus [8]): 0
Ataxia (Mus musculus [9]): 0
Protected (Mus musculus [10]): 0
Protected (Mus musculus [11]): 0
Protected (Mus musculus [12]): 1
Protected (Mus musculus [13]): 3
Protected (Mus musculus [14]): 3
Protected (Mus musculus [15]): 5

pIC50 (Glutamate NMDA receptor [16]): 7.85
pIC50 (Glutamate NMDA receptor [17]): 7.92
Compound: N[C@@H](Cc1cc(CP(=O)(O)O)cc(-c2ccc3ccccc3c2)c1)C(=O)O
Ataxia (Mus musculus [19]): 0
Ataxia (Mus musculus [20]): 0
Ataxia (Mus musculus [21]): 0
Ataxia (Mus musculus [22]): 0
Ataxia (Mus musculus [23]): 1
Ataxia (Mus musculus [24]): 0
Protected (Mus musculus [25]): 1
Protected (Mus musculus [26]): 0
Protected (Mus musculus [27]): 2
Protected (Mus musculus [28]): 1
Protected (Mus musculus [29]): 5
Protected (Mus musculus [30]): 5

pIC50 (Glutamate NMDA receptor [42]): 6.00
pIC50 (Glutamate NMDA receptor [16]): 6.89
pIC50 (Glutamate NMDA receptor [18]): 3.65
pIC50 (Glutamate NMDA receptor [17]): 7.06
Compound: N[C@@H](Cc1cc(CP(=O)(O)O)cc(-c2ccccc2)c1)C(=O)O
Ataxia (Mus musculus [31]): 0
Ataxia (Mus musculus [32]): 0
Ataxia (Mus musculus [33]): 0
Ataxia (Mus musculus [34]): 0
Ataxia (Mus musculus [35]): 0
Ataxia (Mus musculus [36]): 1
Protected (Mus musculus [37]): 5
Protected (Mus musculus [38]): 4
Protected (Mus musculus [12]): 3
Protected (Mus musculus [39]): 1
Protected (Mus musculus [40]): 0
Protected (Mus musculus [41]): 1
